Test results: ChEMBL document CHEMBL1158179, “Facile synthesis of dithiatetraaza-macrocycles of potential anti-inflammatory activity” (Eur J Med Chem, 2008)

Assays:
[1] = tested on: Rattus norvegicus; assay: Antiinflammatory activity against carrageenan-induced paw edema in Wister albino rat at 50 mg/kg, ip administered 1 hr before inflammation induction assessed after 4 hrs relative to indomethacin; type: functional; details: route intraperitoneal
Method in brief: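 Same rat carrageenan paw oedema protocol: i.p. dosing in DMSO 1 h before carrageenan, with paw volume read by plethysmometer at 4 h. Potency is the % oedema inhibition of the test group divided by that of the indomethacin (10 mg/kg i.p.) group.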

[2] = tested on: Rattus norvegicus; assay: Antiinflammatory activity against carrageenan-induced paw edema in Wister albino rat at 50 mg/kg, ip administered 1 hr before inflammation induction assessed after 4 hrs; type: functional; details: route intraperitoneal
Method in brief: (§1)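 Wistar albino rats of either sex (pregnant females excluded), 160–190 g, 6 per group, kept at 22 °C on a 12 h light/dark cycle. Agent in DMSO given i.p. 1 h before 0.1 ml of 1% carrageenan in saline was injected subcutaneously into the right hind paw. Controls got DMSO. Oedema was paw volume by plethysmometer minus initial volume. Values are % inhibition = (Vc−Vt)/Vc×100; means ± SE, one-way ANOVA with LSD, p<0.05.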

[3] = tested on: Mus musculus; assay: Toxicity in albino mouse at 1000 mg/kg, ip assessed as mortality after 24 hrs by LD50 standard method; type: organism-based; set-up: dose 1000 mg/kg, route intraperitoneal; details: in vivo
Method in brief: (§2)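 Albino mice, 20-25 g, 9 groups of 6; test agents dissolved in DMSO and given intraperitoneally at 500, 750 and 1000 mg/kg body weight; controls received DMSO only. Toxic symptoms, mortality and postmortem findings recorded 24 h after administration; LD50 computed by formula from largest dose killing all animals, mean dead between successive groups, dose factor and group size.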

[4] = tested on: Rattus norvegicus; assay: Antiinflammatory activity against carrageenan-induced paw edema in Wister albino rat at 50 mg/kg, ip administered 1 hr before inflammation induction assessed after 1 hr; type: functional; details: route intraperitoneal; method in brief: as §1
[5] = tested on: Rattus norvegicus; assay: Antiinflammatory activity against carrageenan-induced paw edema in Wister albino rat at 50 mg/kg, ip administered 1 hr before inflammation induction assessed after 3 hrs; type: functional; details: route intraperitoneal; method in brief: as §1
[6] = tested on: Mus musculus; assay: Toxicity in albino mouse at 750 mg/kg, ip assessed as mortality after 24 hrs by LD50 standard method; type: organism-based; set-up: dose 750 mg/kg, route intraperitoneal; details: in vivo; method in brief: as §2
[7] = tested on: Mus musculus; assay: Toxicity in albino mouse at 500 mg/kg, ip assessed as mortality after 24 hrs by LD50 standard method; type: organism-based; set-up: dose 500 mg/kg, route intraperitoneal; details: in vivo; method in brief: as §2
[8] = tested on: Rattus norvegicus; assay: Antiinflammatory activity against carrageenan-induced paw edema in Wister albino rat at 50 mg/kg, ip administered 1 hr before inflammation induction assessed after 2 hrs; type: functional; details: route intraperitoneal; method in brief: as §1
[9] = tested on: Rattus norvegicus; assay: Antiinflammatory activity against carrageenan-induced paw edema in Wister albino rat at 10 mg/kg, ip administered 1 hr before inflammation induction assessed after 3 hrs; type: functional; details: route intraperitoneal; method in brief: as §1
[10] = tested on: Rattus norvegicus; assay: Antiinflammatory activity against carrageenan-induced paw edema in Wister albino rat at 10 mg/kg, ip administered 1 hr before inflammation induction assessed after 1 hr; type: functional; details: route intraperitoneal; method in brief: as §1
[11] = tested on: Rattus norvegicus; assay: Antiinflammatory activity against carrageenan-induced paw edema in Wister albino rat at 10 mg/kg, ip administered 1 hr before inflammation induction assessed after 4 hrs; type: functional; details: route intraperitoneal; method in brief: as §1
[12] = tested on: Rattus norvegicus; assay: Antiinflammatory activity against carrageenan-induced paw edema in Wister albino rat at 10 mg/kg, ip administered 1 hr before inflammation induction assessed after 2 hrs; type: functional; details: route intraperitoneal; method in brief: as §1

| Compound | Ratio [1] | inhibition in vivo at 50 mg/kg [2] [%] | further results |
| --- | --- | --- | --- |
| S=C(Nc1ccccc1)Nc1ccccc1SCCCSc1ccccc1NC(=S)Nc1ccccc1 | 0.66 | 38 |  |
| O=C1Nc2ccc(cc2)NC(=O)Nc2ccccc2SCCCSc2ccccc2N1 | 0.85 | 48.9 | Activity [3]: Non-toxic; inhibition in vivo at 50 mg/kg [4]: 45.4%; inhibition in vivo at 50 mg/kg [5]: 46.6%; Activity [6]: Non-toxic; Activity [7]: Non-toxic; inhibition in vivo at 50 mg/kg [8]: 44% |
| O=C(Nc1ccc(Cl)c(Cl)c1)Nc1ccccc1SCCCSc1ccccc1NC(=O)Nc1ccc(Cl)c(Cl)c1 | 0.49 | 28.3 |  |
| COc1ccc(NC(=O)Nc2ccccc2SCCSc2ccccc2NC(=O)Nc2ccc(OC)cc2)cc1 | 0.9 | 51.9 | Activity [3]: Non-toxic; inhibition in vivo at 50 mg/kg [4]: 35.2%; inhibition in vivo at 50 mg/kg [5]: 39.2%; Activity [6]: Non-toxic; Activity [7]: Non-toxic; inhibition in vivo at 50 mg/kg [8]: 38.4% |
| COc1ccc(NC(=O)Nc2ccccc2SCCCSc2ccccc2NC(=O)Nc2ccc(OC)cc2)cc1 | 0.61 | 35 |  |
| CCNC(=O)Nc1ccccc1SCCSc1ccccc1NC(=O)NCC | 0.57 | 33.1 |  |
| S=C(Nc1ccccc1)Nc1ccccc1SCCSc1ccccc1NC(=S)Nc1ccccc1 | 0.75 | 43.3 |  |
| O=C(Nc1ccccc1)Nc1ccccc1SCCSc1ccccc1NC(=O)Nc1ccccc1 | 0.57 | 32.8 |  |
| O=C(Nc1ccccc1)Nc1ccccc1SCCCSc1ccccc1NC(=O)Nc1ccccc1 | 0.51 | 29.6 |  |
| O=C1Nc2ccc(cc2)NC(=O)Nc2ccccc2SCCSc2ccccc2N1 | 0.61 | 34.9 |  |
| O=C(Nc1ccc(Cl)c(Cl)c1)Nc1ccccc1SCCSc1ccccc1NC(=O)Nc1ccc(Cl)c(Cl)c1 | 0.12 | 7.1 |  |
| CCNC(=O)Nc1ccccc1SCCCSc1ccccc1NC(=O)NCC | 0.73 | 42.1 |  |
| COc1ccc2c(c1)c(CC(=O)O)c(C)n2C(=O)c1ccc(Cl)cc1 [INDOMETHACIN] |  |  | inhibition in vivo at 10 mg/kg [9]: 50.1%; inhibition in vivo at 10 mg/kg [10]: 50.5%; inhibition in vivo at 10 mg/kg [11]: 57.6%; inhibition in vivo at 10 mg/kg [12]: 48.2% |
